From ChEMBL document CHEMBL4304792, “Cinnamonitrile Adjuvants Restore Susceptibility to β-Lactams against Methicillin-Resistant Staphylococcus aureus” (ACS Med Chem Lett, 2019) come the findings set out here.

The source made the active and inactive calls. No cut-off for these calls is given here.

For experiment [1], the system named is Staphylococcus aureus. In words: Antibacterial activity against Staphylococcus aureus MRSA252 measured after 16 to 20 hrs in presence of 2% NaCl by microdilution broth method. Type of experiment: functional.
The subject of experiment [2] is Staphylococcus aureus. Put plainly: Potentiation of oxacillin induced antibacterial activity against Staphylococcus aureus NRS119 assessed as oxacillin MIC at 20 uM measured after 16 to 20 hrs in presence of 2% NaCl by microdilution broth method (reference value: 256 mg/L). Type of experiment: functional. A general note: Dilution methods test growth across graded concentrations, often in twofold steps.

Experiment [3] relates to Staphylococcus aureus. In words: Potentiation of oxacillin induced antibacterial activity against Staphylococcus aureus USA200-NRS383 assessed as oxacillin MIC at 16 uM measured after 16 to 20 hrs in presence of 2% NaCl by microdilution broth method (reference value: 128 mg/L). The format is functional.
Experiment [4] deals with Staphylococcus aureus. In words: Potentiation of oxacillin induced antibacterial activity against Staphylococcus aureus NRS384 assessed as oxacillin MIC at 16 uM measured after 16 to 20 hrs in presence of 2% NaCl by microdilution broth method (reference value: 32 mg/L). Type of experiment: functional.
In experiment [5] the test system is Staphylococcus aureus. In words: Potentiation of oxacillin induced antibacterial activity against Staphylococcus aureus NRS384 assessed as oxacillin MIC at 8 uM measured after 16 to 20 hrs in presence of 2% NaCl by microdilution broth method (reference value: 32 mg/L). The format is functional.
Experiment [6] deals with Staphylococcus aureus. Put plainly: Potentiation of oxacillin induced antibacterial activity against Staphylococcus aureus MRSA252 assessed as oxacillin MIC at 8 uM measured after 16 to 20 hrs in presence of 2% NaCl by microdilution broth method (reference value: 256 mg/L). The format is functional.
For experiment [7], the system named is Staphylococcus aureus. Put plainly: Antibacterial activity against Staphylococcus aureus Mu50 NRS1 measured after 16 to 20 hrs in presence of 2% NaCl by microdilution broth method. The format is functional.
In experiment [8] the test system is Staphylococcus aureus. In words: Antibacterial activity against Staphylococcus aureus NRS119 measured after 16 to 20 hrs in presence of 2% NaCl by microdilution broth method. Type of experiment: functional.
The subject of experiment [9] is Staphylococcus aureus. Put plainly: Antibacterial activity against Staphylococcus aureus USA200-NRS383 measured after 16 to 20 hrs in presence of 2% NaCl by microdilution broth method. The format is functional.
In experiment [10] the test system is Staphylococcus aureus. Put plainly: Potentiation of oxacillin induced antibacterial activity against Staphylococcus aureus NRS70 assessed as oxacillin MIC at 20 uM measured after 16 to 20 hrs in presence of 2% NaCl by microdilution broth method (reference value: 64 mg/L). Type of experiment: functional.
Experiment [11] concerns Staphylococcus aureus. Put plainly: Inhibition of N-terminal His-tagged Staphylococcus aureus capA1ct/B2 expressed in Escherichia coli BL21 star (DE3) assessed as decrease in phosphorylation at 100 uM using MBP as substrate measured after 20 mins in presence of [33P] gammaATP by SDS-PAGE.
Experiment [12] deals with Staphylococcus aureus. In words: Inhibition of recombinant […] N-terminal Stre-tagged Staphylococcus aureus NCTC8325 STK1 domain (1 to 348 residues) expressed in Escherichia coli BL21 star (DE3) assessed as decrease in phosphorylation at 100 uM using MBP as substrate measured after 20 mins in presence of [33P] gammaATP by SDS-PAGE.
For experiment [13], the system named is Staphylococcus aureus. Put plainly: Inhibition of recombinant full length N-terminal Stre-tagged Staphylococcus aureus NCTC8325 STK1 expressed in Escherichia coli BL21 star (DE3) assessed as decrease in phosphorylation at 100 uM using MBP as substrate measured after 20 mins [33P] gammaATP by SDS-PAGE.
The subject of experiment [14] is Staphylococcus aureus. In words: Inhibition of C-terminal His-tagged Staphylococcus aureus NCTC8325 RsbW expressed in Escherichia coli BL21 star (DE3) assessed as decrease in phosphorylation at 100 uM using RsbV as substrate measured after 20 mins in presence of [33P] gammaATP by SDS-PAGE.
Experiment [15] concerns Staphylococcus aureus. Put plainly: Inhibition of N-terminal His-tagged Staphylococcus aureus NCTC8325 RsbV expressed in Escherichia coli BL21 star (DE3) assessed as decrease in phosphorylation at 100 uM measured after 20 mins in presence of [33P] gammaATP by SDS-PAGE.
Experiment [16] has as its system Staphylococcus aureus. In words: Synergistic antibacterial activity against methicillin resistant Staphylococcus aureus Mu50 NRS1 assessed as fractional inhibitory concentration index in presence of oxacillin by checkerboard assay. The format is functional. Put shortly: (§1)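 Checkerboard combinations of the adjuvant with oxacillin were tested against MRSA strains NRS1, NRS70 and NRS384. The fractional inhibitory concentration index (FICI) was derived from the combination MICs, and each interaction was classed as synergistic or indifferent (additive).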

The subject of experiment [17] is Staphylococcus aureus. Put plainly: Synergistic antibacterial activity against methicillin resistant Staphylococcus aureus NRS70 assessed as fractional inhibitory concentration index in presence of oxacillin by checkerboard assay. The format is functional. The procedure, abridged:
as §1

Experiment [18] concerns Staphylococcus aureus. In words: Synergistic antibacterial activity against methicillin resistant Staphylococcus aureus NRS384 assessed as fractional inhibitory concentration index in presence of oxacillin by checkerboard assay. The format is functional. The procedure, abridged: as §1

In the case of `CS(=O)(=O)/C(C#N)=C/c1cc(Cc2ccc(Cl)c(Cl)c2)ccc1F`, the MIC in [1] was 32 µg/mL; in [2], at most 0.03 µg/mL; in [3], at least 128 µg/mL; in experiment [4], 0.25 µg/mL; in experiment [5], 2 µg/mL; in [6], 256 µg/mL. In addition, the MIC in experiment [7] is at least 64 µg/mL; in experiment [8], 16 µg/mL; in [9], at least 64 µg/mL; in experiment [10], at most 0.03 µg/mL.

For `CS(=O)(=O)/C(C#N)=C/c1cc(-c2ccc(Cl)c(Cl)c2)ccc1F`, the MIC in experiment [1] is 16 µg/mL; in experiment [2], 0.12 µg/mL; in [3] it was at least 128 µg/mL; in experiment [4], 8 µg/mL; in [5], 8 µg/mL; in [6] it was 256 µg/mL. For the same compound, the MIC in [7] was 16 µg/mL; in experiment [8], 16 µg/mL; in experiment [9] it was 16 µg/mL; in [10], 0.12 µg/mL.

Consider `CS(=O)(=O)/C(C#N)=C/c1c(F)ccc(Cc2ccc(Cl)c(Cl)c2)c1F`, for which the MIC was 16 µg/mL in experiment [1]; at least 128 µg/mL in experiment [3]; 0.5 µg/mL in experiment [4]; 32 µg/mL in [5]; 256 µg/mL in experiment [6]; 16 µg/mL in [7]. Also, the figures for the minimal inhibitory concentration (MIC) in [8], in experiment [9] and in experiment [10] (record 2) were 16 µg/mL, 16 µg/mL and at most 0.03 µg/mL, respectively. The MIC result in experiment [2] and in experiment [10] was “Active” in each case.

In the case of `N#C/C(=C\c1cc(Cc2ccc(Cl)c(Cl)c2)ccc1F)S(=O)(=O)c1ccccn1`, the MIC in experiment [1] is 16 µg/mL; in [2] it was 0.12 µg/mL; in experiment [3], at least 128 µg/mL; in experiment [4], 0.12 µg/mL; in experiment [5], 0.5 µg/mL; in experiment [6], 256 µg/mL. In addition, the MIC was 16 µg/mL in experiment [7], 16 µg/mL in experiment [8], 16 µg/mL in [9] and at most 0.03 µg/mL in [10].

On to `CS(=O)(=O)/C(C#N)=C/c1cc(Cc2ccc(Cl)c(Cl)c2)ccc1OC(F)(F)F`, for which the inhibition entry in experiment [11], in [12], in experiment [13], in [14] and in experiment [15] was “inactive” each time. Besides, the MIC in experiment [1] came to 8 µg/mL; in experiment [4] it was 0.03 µg/mL; in [5], 0.25 µg/mL; in experiment [6], 2 µg/mL; in experiment [7], 32 µg/mL; in experiment [8], 8 µg/mL. Besides, the MIC in experiment [9] was 32 µg/mL; in [10] (record 2), at most 0.03 µg/mL. The MIC result in [2] and in experiment [10] was “Active” throughout. The “fractional inhibitory concentration index (FICI)” value in [16] is 0.28; in experiment [17], 0.28; in [18] it was 0.38.

One may read the MIC as the lowest concentration that inhibits growth of the organism.
